In paper PMC6861656 (Angewandte Chemie (International ed. in English), 2019):

How the values were obtained:
GLUT1 = target: T1, GLUT1 (Homo sapiens, UniProt P11166); experiment: rapafucin 3D microarray screen with GLUT1-containing cell lysate; format: binding; conditions: hit when SBR greater than 3; GLUT1-containing HEK293T lysate
T1 sequence (P11166 1-492): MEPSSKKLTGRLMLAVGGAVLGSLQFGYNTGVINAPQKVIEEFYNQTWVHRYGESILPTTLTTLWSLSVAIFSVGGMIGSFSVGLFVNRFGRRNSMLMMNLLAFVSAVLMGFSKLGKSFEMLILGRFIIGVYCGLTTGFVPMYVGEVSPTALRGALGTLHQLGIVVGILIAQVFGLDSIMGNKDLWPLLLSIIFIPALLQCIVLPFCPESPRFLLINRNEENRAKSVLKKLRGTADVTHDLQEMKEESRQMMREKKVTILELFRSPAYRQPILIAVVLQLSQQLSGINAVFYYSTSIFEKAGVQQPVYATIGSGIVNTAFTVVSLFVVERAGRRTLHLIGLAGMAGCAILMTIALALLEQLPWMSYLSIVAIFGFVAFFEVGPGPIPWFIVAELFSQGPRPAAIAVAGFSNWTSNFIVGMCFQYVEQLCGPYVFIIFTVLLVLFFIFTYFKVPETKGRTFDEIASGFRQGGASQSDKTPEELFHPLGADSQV
In short: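 HEK293T cells stably overexpressing GLUT1 gave a detergent-solubilised lysate. This was incubated on rapafucin arrays printed on a diazirine 3D copolymer surface (PEGMA:DMAEMA 8:2; ATRP initiator:propionyl bromide 1:100). Unbound protein was washed off, and bound GLUT1 was detected with anti-GLUT1 antibody plus Cy5 secondary on a microarray scanner. BAY-876 served as positive control.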

[1] = target: T2, DLD-1 GLUT1 knock out (for GLUT3) (Homo sapiens, UniProt P11169); experiment: [3H]-2DG uptake in DLD-1 GLUT1 knock out cells; format: cell-based; conditions: DLD-1 GLUT1 knock out vs wild type
T2 sequence (P11169 1-496): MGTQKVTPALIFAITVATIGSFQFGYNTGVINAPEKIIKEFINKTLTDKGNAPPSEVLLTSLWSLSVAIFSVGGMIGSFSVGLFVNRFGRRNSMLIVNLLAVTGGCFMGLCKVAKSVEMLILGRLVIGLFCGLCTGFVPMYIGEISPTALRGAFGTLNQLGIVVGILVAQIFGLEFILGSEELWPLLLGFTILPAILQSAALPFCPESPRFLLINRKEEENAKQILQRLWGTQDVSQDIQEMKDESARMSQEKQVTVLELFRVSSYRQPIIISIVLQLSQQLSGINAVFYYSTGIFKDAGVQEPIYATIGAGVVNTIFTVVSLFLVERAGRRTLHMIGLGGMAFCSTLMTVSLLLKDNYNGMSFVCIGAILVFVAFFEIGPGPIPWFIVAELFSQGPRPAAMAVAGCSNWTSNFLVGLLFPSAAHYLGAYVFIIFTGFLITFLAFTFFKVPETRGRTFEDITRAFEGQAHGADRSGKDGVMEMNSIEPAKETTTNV
In short: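 Isogenic DLD-1 lines were run in parallel: wild type (GLUT1) and GLUT1 knockout (GLUT3). Each was treated with test compound, BAY-876 (GLUT1-specific reference) or cytochalasin B (non-specific GLUT inhibitor), then [3H]-2DG uptake was assessed.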

MCF-7 cells = experiment: FKBP ligand competition in [3H]-2DG uptake assay in MCF-7 cells; format: cell-based, human; conditions: 20 μM with 100nM of RgA
In short: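 MCF-7 cells were exposed to test compound at 100 nM together with 20 μM FK506, 20 μM rapamycin, or their combinations, with each agent also given alone. [3H]-2DG uptake was then measured to test whether excess FKBP-binding ligands antagonise inhibition of glucose uptake.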

Row | signal-to-background ratio (SBR), positive hit on 3D rapafucin microarray (GLUT1) | Structure (SMILES) | inhibitory activity on [3H]-2DG uptake in GLUT1 knock out cells [1] | effect on the inhibitory activity of RgA in the [3H]-2DG uptake assay (MCF-7 cells)
1 | identified | Cc1c(NC(=O)c2cc(C(N)=O)nc3cc(F)ccc23)c(C(F)(F)F)nn1Cc1ccc(C#N)cc1 [BAY-876] | lost its inhibitory activity | 
2 |  | C=CC[C@@H]1/C=C(\C)C[C@H](C)C[C@H](OC)[C@H]2O[C@@](O)(C(=O)C(=O)N3CCCC[C@H]3C(=O)O[C@H](/C(C)=C/[C@@H]3CC[C@@H](O)[C@H](OC)C3)[C@H](C)[C@@H](O)CC1=O)[C@H](C)C[C@@H]2OC [FK506] |  | negligible effect
3 |  | CO[C@H]1C[C@@H]2CC[C@@H](C)[C@@](O)(O2)C(=O)C(=O)N2CCCC[C@H]2C(=O)O[C@H]([C@H](C)C[C@@H]2CC[C@@H](O)[C@H](OC)C2)CC(=O)[C@H](C)/C=C(\C)[C@@H](O)[C@@H](OC)C(=O)[C@H](C)C[C@H](C)/C=C/C=C/C=C/1C [rapamycin] |  | negligible effect
4 |  | C=C1[C@@H](C)[C@H]2[C@H](Cc3ccccc3)NC(=O)[C@]23OC(=O)/C=C/[C@H](O)CCC[C@@H](C)C/C=C/[C@H]3[C@@H]1O [cytochalasin B] | maintained its inhibitory activity | 
